Experimental data reported in ChEMBL document CHEMBL5724801, “EUbOPEN Chemogenomics Library - Multiplex” (2024).
“And” between values parts separate entries of the source, which are not always exact repeats. Equal entries are not always repeated.

Experiments:
HEK-293T = test: Multiplex assay against HEK293T; assay type: toxicity, cell-based; settings: human
In short: (§1)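 Live cells carried four stains from seeding: Hoechst33342, BioTracker Green Microtubule Cytoskeleton Dye, MitoTracker Red and Annexin V Alexa Fluor 680. They were imaged on a CQ1 microscope at 37°C and 5% CO2 after compound addition. Using CellPathfinder machine-learning gating, cells were split into Hoechst high-intensity objects or normal cells, normal cells into healthy, pyknosed or fragmented nuclei, and pyknosed cells into mitotic or apoptotic; tubulin, mitochondrial-mass and membrane-permeability phenotypes are per cents of healthy-nucleus cells.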

U2OS = test: Multiplex assay against U2OS; assay type: toxicity, cell-based; settings: human; in short: as §1
[1] = 24 h, 10 µM, compound concentration 10 uM
[2] = 48 h, 1 µM, compound concentration 1 uM
[3] = 48 h, 10 µM, compound concentration 10 uM
[4] = 12 h, 1 µM, compound concentration 1 uM
[5] = 12 h, 10 µM, compound concentration 10 uM
[6] = 24 h, 1 µM, compound concentration 1 uM

N[C@](CC1c2ccccc2Oc2ccccc21)(C(=O)O)[C@H]1C[C@@H]1C(=O)O
Population Apoptotic (%) (HEK-293T; [1]): 29% and 40% | Population Fragmented Nuclei (%) (HEK-293T; [1]): 10% and 6% | Population Healthy Nuclei (%) (HEK-293T; [1]): 79% and 82% | Population Hoechst High Intensity Objects (%) (HEK-293T; [1]): 5% | Population Membrane Permeable-Phenotype (%) (HEK-293T; [1]): 0% | Population Mitochondria Different-Phenotype (%) (HEK-293T; [1]): 30% and 41% | Population Mitotic Cells (%) (HEK-293T; [1]): 70% and 59% | Population Normal (%) (HEK-293T; [1]): 94% | Population Pyknosed Nuclei (%) (HEK-293T; [1]): 10% and 11% | Population Tubulin-Different-Phenotype (%) (HEK-293T; [1]): 17% and 16% | Total Cell Count (HEK-293T; [1]): 510 and 471 | Population Apoptotic (%) (HEK-293T; [2]): 12% and 17% | Population Fragmented Nuclei (%) (HEK-293T; [2]): 11% and 12% | Population Healthy Nuclei (%) (HEK-293T; [2]): 80% and 81% | Population Hoechst High Intensity Objects (%) (HEK-293T; [2]): 2% and 1% | Population Membrane Permeable-Phenotype (%) (HEK-293T; [2]): 2% and 0% | Population Mitochondria Different-Phenotype (%) (HEK-293T; [2]): 15% and 17% | Population Mitotic Cells (%) (HEK-293T; [2]): 87% and 82% | Population Normal (%) (HEK-293T; [2]): 97% and 98% | Population Pyknosed Nuclei (%) (HEK-293T; [2]): 7% and 6% | Population Tubulin-Different-Phenotype (%) (HEK-293T; [2]): 13% and 10% | Total Cell Count (HEK-293T; [2]): 1040 and 654 | Population Apoptotic (%) (HEK-293T; [3]): 28% and 42% | Population Fragmented Nuclei (%) (HEK-293T; [3]): 13% | Population Healthy Nuclei (%) (HEK-293T; [3]): 78% and 80% | Population Hoechst High Intensity Objects (%) (HEK-293T; [3]): 2% and 4% | Population Membrane Permeable-Phenotype (%) (HEK-293T; [3]): 0% | Population Mitochondria Different-Phenotype (%) (HEK-293T; [3]): 17% and 25% | Population Mitotic Cells (%) (HEK-293T; [3]): 71% and 57% | Population Normal (%) (HEK-293T; [3]): 97% and 95% | Population Pyknosed Nuclei (%) (HEK-293T; [3]): 8% and 6% | Population Tubulin-Different-Phenotype (%) (HEK-293T; [3]): 8% and 12% | Total Cell Count (HEK-293T; [3]): 789 and 687 | Population Apoptotic (%) (U2OS; [4]): 80% and 72% | Population Fragmented Nuclei (%) (U2OS; [4]): 22% and 10% | Population Healthy Nuclei (%) (U2OS; [4]): 67% and 79% | Population Hoechst High Intensity Objects (%) (U2OS; [4]): 1% | Population Membrane Permeable-Phenotype (%) (U2OS; [4]): 6% and 1% | Population Mitochondria Different-Phenotype (%) (U2OS; [4]): 2% and 8% | Population Mitotic Cells (%) (U2OS; [4]): 20% and 27% | Population Normal (%) (U2OS; [4]): 98% | Population Pyknosed Nuclei (%) (U2OS; [4]): 9% | Population Tubulin-Different-Phenotype (%) (U2OS; [4]): 4% and 3% | Total Cell Count (U2OS; [4]): 218 and 114 | Population Apoptotic (%) (U2OS; [5]): 84% and 83% | Population Fragmented Nuclei (%) (U2OS; [5]): 18% and 19% | Population Healthy Nuclei (%) (U2OS; [5]): 72% and 76% | Population Hoechst High Intensity Objects (%) (U2OS; [5]): 3% and 0% | Population Membrane Permeable-Phenotype (%) (U2OS; [5]): 5% and 7% | Population Mitochondria Different-Phenotype (%) (U2OS; [5]): 3% and 0% | Population Mitotic Cells (%) (U2OS; [5]): 16% | Population Normal (%) (U2OS; [5]): 96% and 100% | Population Pyknosed Nuclei (%) (U2OS; [5]): 8% and 4% | Population Tubulin-Different-Phenotype (%) (U2OS; [5]): 2% | Total Cell Count (U2OS; [5]): 295 and 141 | Population Apoptotic (%) (U2OS; [6]): 78% and 63% | Population Fragmented Nuclei (%) (U2OS; [6]): 20% and 14% | Population Healthy Nuclei (%) (U2OS; [6]): 70% and 77% | Population Hoechst High Intensity Objects (%) (U2OS; [6]): 1% and 0% | Population Membrane Permeable-Phenotype (%) (U2OS; [6]): 1% and 4% | Population Mitochondria Different-Phenotype (%) (U2OS; [6]): 1% and 5% | Population Mitotic Cells (%) (U2OS; [6]): 21% and 36% | Population Normal (%) (U2OS; [6]): 98% and 99% | Population Pyknosed Nuclei (%) (U2OS; [6]): 8% | Population Tubulin-Different-Phenotype (%) (U2OS; [6]): 1% and 2% | Total Cell Count (U2OS; [6]): 272 and 137 | Population Apoptotic (%) (U2OS; [1]): 80% and 81% | Population Fragmented Nuclei (%) (U2OS; [1]): 13% and 15% | Population Healthy Nuclei (%) (U2OS; [1]): 79% and 77% | Population Hoechst High Intensity Objects (%) (U2OS; [1]): 3% and 0% | Population Membrane Permeable-Phenotype (%) (U2OS; [1]): 3% and 8% | Population Mitochondria Different-Phenotype (%) (U2OS; [1]): 3% and 1% | Population Mitotic Cells (%) (U2OS; [1]): 20% and 18% | Population Normal (%) (U2OS; [1]): 96% and 99% | Population Pyknosed Nuclei (%) (U2OS; [1]): 7% and 6% | Population Tubulin-Different-Phenotype (%) (U2OS; [1]): 1% and 3% | Total Cell Count (U2OS; [1]): 365 and 164 | Population Apoptotic (%) (U2OS; [2]): 89% and 85% | Population Fragmented Nuclei (%) (U2OS; [2]): 14% and 16% | Population Healthy Nuclei (%) (U2OS; [2]): 75% and 72% | Population Hoechst High Intensity Objects (%) (U2OS; [2]): 2% and 1% | Population Membrane Permeable-Phenotype (%) (U2OS; [2]): 3% and 5% | Population Mitochondria Different-Phenotype (%) (U2OS; [2]): 1% and 3% | Population Mitotic Cells (%) (U2OS; [2]): 10% and 15% | Population Normal (%) (U2OS; [2]): 97% and 98% | Population Pyknosed Nuclei (%) (U2OS; [2]): 9% and 10% | Population Tubulin-Different-Phenotype (%) (U2OS; [2]): 1% and 4% | Total Cell Count (U2OS; [2]): 403 and 190 | Population Apoptotic (%) (U2OS; [3]): 90% and 81% | Population Fragmented Nuclei (%) (U2OS; [3]): 15% and 12% | Population Healthy Nuclei (%) (U2OS; [3]): 77% and 78% | Population Hoechst High Intensity Objects (%) (U2OS; [3]): 1% and 0% | Population Membrane Permeable-Phenotype (%) (U2OS; [3]): 4% and 7% | Population Mitochondria Different-Phenotype (%) (U2OS; [3]): 3% and 1% | Population Mitotic Cells (%) (U2OS; [3]): 10% and 18% | Population Normal (%) (U2OS; [3]): 98% and 100% | Population Pyknosed Nuclei (%) (U2OS; [3]): 7% and 9% | Population Tubulin-Different-Phenotype (%) (U2OS; [3]): 2% and 3% | Total Cell Count (U2OS; [3]): 554 and 238
